One experiment has as its system SK-MEL-28. In words: Concentration required to reduce proliferation of human melanoma (SKMEL-28) cell line by 50% as determined by the MTT method. In kind it is functional, cell-based. In outline:
(§1)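 Solid-tumour-derived cells (and fibroblasts) were seeded in exponential growth at 5×10^4 cells/mL and allowed to adhere for 16 h before serial drug dilutions were added (DMSO stock 200 μM, diluted in medium). MTT viability was read 4 days later. Untreated controls went through at least three rounds of multiplication. IC50 came from linear regression of % growth versus untreated control, mean of three independent determinations.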

A further experiment deals with MCF7. Kind of experiment: Concentration required to reduce proliferation of human breast adenocarcinoma (MCF-7) cell line by 50% as determined by the MTT method. In kind it is functional, cell-based. The method in brief: as §1
For orientation: Tetrazolium assays rely on reduction of a dye to a coloured formazan, in cell work by metabolically active cells.

Experiment [1] relates to KB. Kind of experiment: Concentration required to reduce proliferation of KB subclones passaged in the presence of vincristine 0.02 uM (KBV20C) cell line by 50% as determined by the MTT method. The conditions noted are these: Homo sapiens.
A further experiment relates to SK-MES-1. Kind of experiment: Concentration required to reduce proliferation of human lung squamous carcinoma (SKMES-1) cell line by 50% as determined by the MTT method. In kind it is functional, cell-based. In outline:
as §1

For a further experiment, the system named is WIL2-NS. Kind of experiment: Concentration required to reduce proliferation of human splenic B-lymphoblastoid (Wil2-NS) cell line by 50% as determined by the MTT method. In kind it is functional, cell-based. The method in brief:
(§2)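 Leukemia/lymphoma cells grown in RPMI 1640 with 10% FCS, 37 °C, humidified 5% CO2. Compounds were dissolved in DMSO (200 μM initial) and serially diluted in medium. Exponentially growing cells were resuspended at 1×10^5 cells/mL with the drug dilutions. Viability was read by MTT after 96 h at 37 °C. Growth was taken as % of untreated controls, and IC50 came from linear regression. Values are the mean of three independent determinations.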

A further experiment concerns CCRF-SB. In words: Concentration required to reduce proliferation of human acute B-lymphoblastic (CCRF-SB) cell line by 50% as determined by the MTT method. In kind it is functional, cell-based. The method in brief:
as §2

The subject of experiment [2] is KB. In words: Concentration required to reduce proliferation of KB subclones passaged in the presence of etoposide 7 uM (KB7D) cell line by 50% as determined by the MTT method. The conditions noted are these: Homo sapiens. In kind it is functional, cell-based. In outline:
(§3)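 Adherent cultures were seeded at 5×10^4 cells/mL, attached for 16 h, then exposed to serial drug dilutions. MTT viability was read after 4 days, with controls completing at least three doublings. IC50 came from linear regression, mean ±SD of three independent determinations.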

The next experiment relates to DU-145. In words: Concentration required to reduce proliferation of human prostate carcinoma (DU-145) cell line by 50% as determined by the MTT method. In kind it is functional, cell-based. In outline: as §1
In another experiment the test system is HepG2. In words: Concentration required to reduce proliferation of human hepatocellular carcinoma (HepG-2) cell line by 50% as determined by the MTT method. In kind it is functional, cell-based. The method in brief:
as §1

For experiment [3], the system named is KB. Kind of experiment: Concentration required to reduce proliferation of KB human nasopharyngeal carcinoma (KBWT) cell line by 50% as determined by the MTT method. Type of experiment: functional, cell-based. In outline: as §3
The next experiment deals with CCRF-CEM. In words: Concentration required to reduce proliferation of CD4+ human acuteT-lymphoblastic leukemia (CCRF-CEM) cell line by 50% as determined by the MTT method. In kind it is functional, cell-based. In outline:
as §2

Experiment [4] relates to KB. In words: Concentration required to reduce proliferation of KB subclones passaged in the presence of doxorubicin 0.09 uM (KBMDR) cell line by 50% as determined by the MTT method. Type of experiment: functional, cell-based. The note with it: Homo sapiens. The method in brief: as §3
A further experiment has as its system MT4. In words: Concentration required to reduce proliferation of CD4+ human acute T-lymphoblastic leukemia (MT-4) cell line by 50% as determined by the MTT method. Type of experiment: functional, cell-based. The method in brief: as §2

Each structure is given as a SMILES string. *1 amine or outer side, *2 acyl side, *3 side chain or, on linkers, in order; H or OH if unused. Where a SMILES comes first, the peptide text is derived from it. Bridges are numbered along the chain shown (N, C = ends). Roman numbers before positions name the chains, in order. [ ]: non-standard residue; d: D form. Actinocin(1to9) = Cc1c2oc3c(C)ccc(C(=O)[*:2])c3nc-2c(C(=O)[*:1])c(N)c1=O; NMeV = CN[C@H](C(=O)O)C(C)C; Sar = CNCC(=O)O

As a reminder, the IC50 is the midpoint of a concentration-inhibition curve. As for `CCOC(=O)C1=CC2C(=O)c3ncccc3C(=O)C2C(c2ccc([N+](=O)[O-])cc2)=N1` (centres undefined), the IC50 in the experiment on SK-MEL-28 came out at 1 nM; in the experiment on MCF7 it was 80 nM; with KB [1], 200 nM; with SK-MES-1, 10 nM; with WIL2-NS it was 1 nM; in the experiment on CCRF-SB it was 2 nM. Also, the IC50 in the experiment on KB [2] worked out at 400 nM; with DU-145, 10 nM; with HepG2, 70 nM; in the experiment on KB [3] it was 80 nM; with CCRF-CEM it was 50 nM; in the experiment on KB [4] it was 300 nM. The IC50 in the experiment on MT4 came to 1 nM.

Regarding `COc1cc([C@@H]2c3cc4c(cc3[C@@H](O[C@@H]3O[C@@H]5CO[C@@H](C)O[C@H]5[C@H](O)[C@H]3O)[C@H]3COC(=O)[C@H]23)OCO4)cc(OC)c1O` [ETOPOSIDE], the IC50 in the experiment on KB [1] is 2400 nM; in the experiment on KB [2] it was > 20000 nM; with KB [3], 800 nM; in the experiment on KB [4], > 20000 nM.

Turning to `CC[C@]1(O)C[C@H]2CN(CCc3c([nH]c4ccccc34)[C@@](C(=O)OC)(c3cc4c(cc3OC)N(C=O)[C@H]3[C@@](O)(C(=O)OC)[C@H](OC(C)=O)[C@]5(CC)C=CCN6CC[C@]43[C@@H]65)C2)C1` [VINCRISTINE], the IC50 in the experiment on KB [1] worked out at 200 nM; in the experiment on KB [3], 4 nM; with KB [4] it was 1000 nM.

Regarding `Cc1c2oc3c(C)ccc(C(=O)N[C@@H]4C(=O)N[C@H](C(C)C)C(=O)N5CCC[C@H]5C(=O)N(C)CC(=O)N(C)[C@@H](C(C)C)C(=O)O[C@@H]4C)c3nc-2c(C(=O)N[C@@H]2C(=O)N[C@H](C(C)C)C(=O)N3CCC[C@H]3C(=O)N(C)CC(=O)N(C)[C@@H](C(C)C)C(=O)O[C@@H]2C)c(N)c1=O` [DACTINOMYCIN] (I: T[dV]P[Sar][NMeV] / II: T[dV]P[Sar][NMeV]; ester I:1-I:C, II:1-II:C; linker I:N-II:N via Actinocin(1to9)), the 50% inhibitory concentration (IC50) with KB [1] was 50 nM; with KB [2], 200 nM; in the experiment with KB [3], 4 nM; in the experiment on KB [4], 200 nM.

Values taken from ChEMBL document CHEMBL1148410, “Antitumor agents. 3. Design, synthesis, and biological evaluation of new pyridoisoquinolindione and dihydrothienoquinolindione derivatives with potent cytotoxic activity” (J Med Chem, 2004).
